Bioassay records: PubChem BioAssay, several laboratories
Cl transport mod = modulators of human KCC2 chloride dependent transport | KCC2 cells, thallium flux FluoZin-2 fluorescence | Q9H2X9 | 190,000 tested, 2.2% active | B-score of Tl+ flux slope (higher = more flux/activation; lower = inhibition) at 10 µM;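 active means thallium flux slope and its plate-corrected score both differing from the plate sample mean at a set confidence after two filtering rounds, in either direction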;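 further: slope of fluorescence scaled to starting intensity during 10 to 20 s after thallium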
Target sequence (Q9H2X9 whole entry, looked up): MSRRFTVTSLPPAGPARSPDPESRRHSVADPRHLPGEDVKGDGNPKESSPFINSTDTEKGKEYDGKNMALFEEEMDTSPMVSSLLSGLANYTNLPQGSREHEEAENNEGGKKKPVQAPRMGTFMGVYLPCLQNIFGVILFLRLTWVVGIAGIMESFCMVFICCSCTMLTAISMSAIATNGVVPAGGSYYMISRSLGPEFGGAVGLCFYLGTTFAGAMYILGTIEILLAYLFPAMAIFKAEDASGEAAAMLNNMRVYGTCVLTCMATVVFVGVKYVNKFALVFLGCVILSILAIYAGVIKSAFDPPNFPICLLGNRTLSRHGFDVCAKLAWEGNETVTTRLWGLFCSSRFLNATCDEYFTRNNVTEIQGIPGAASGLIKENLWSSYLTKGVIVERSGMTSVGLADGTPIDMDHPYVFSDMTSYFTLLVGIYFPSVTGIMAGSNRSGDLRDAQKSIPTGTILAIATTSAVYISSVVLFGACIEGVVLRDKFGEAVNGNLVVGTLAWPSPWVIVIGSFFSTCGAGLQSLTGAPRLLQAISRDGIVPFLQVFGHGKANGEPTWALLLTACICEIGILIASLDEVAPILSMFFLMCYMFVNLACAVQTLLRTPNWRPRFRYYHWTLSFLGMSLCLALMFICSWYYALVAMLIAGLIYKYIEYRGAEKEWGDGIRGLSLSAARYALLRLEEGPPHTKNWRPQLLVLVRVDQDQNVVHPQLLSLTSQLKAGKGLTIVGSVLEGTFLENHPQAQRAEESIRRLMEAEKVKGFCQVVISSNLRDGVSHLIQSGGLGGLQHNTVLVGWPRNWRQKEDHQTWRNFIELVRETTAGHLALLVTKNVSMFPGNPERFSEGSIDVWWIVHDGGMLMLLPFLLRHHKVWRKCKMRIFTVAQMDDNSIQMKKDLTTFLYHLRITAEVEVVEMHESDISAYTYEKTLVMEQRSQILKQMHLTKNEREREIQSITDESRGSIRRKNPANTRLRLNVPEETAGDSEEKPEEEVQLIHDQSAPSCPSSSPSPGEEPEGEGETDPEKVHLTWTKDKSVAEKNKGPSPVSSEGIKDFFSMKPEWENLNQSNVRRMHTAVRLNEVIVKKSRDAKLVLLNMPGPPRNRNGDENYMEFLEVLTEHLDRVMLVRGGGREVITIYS
MrgX1 PAM = human MrgX1 positive allosteric modulation, primary screen; MrgX1-HEK293, Fluo-4 calcium flux, FDSS; hits give high values; 310,000 tested, 0.63% active; B-score at 10 µM; Q96LB2;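 active means plate-corrected calcium response at least 3 library SD above typical, normal starting fluorescence, not activating the receptor alone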;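 further: compound read alongside a low EC10 to EC30 dose of BAM8-22 agonist; peak minus trough fluorescence over baseline measured at the second addition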
MrgX1 antag = human MrgX1 receptor antagonism, primary screen | B-score at 10 µM | Q96LB2 | AID 588676 | 310,000 tested, 1.3% active | MRGX1-HEK293 calcium flux, Fluo-4, BAM8-22 antagonism; hits give low values;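 active means calcium-response B-score plate-corrected more than 3 library SD below zero, starting fluorescence within 5 deviations, no agonist response on first addition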;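 further: peak minus trough fluorescence over baseline after final BAM8-22 challenge near maximal dose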
MrgX1 ag = activates human MrgX1 receptor signaling. MrgX1-HEK293 cells, Fluo-4 calcium fluorescence, agonist mode; hits give high values. 310,000 tested, 0.44% active. Q96LB2. B-score at 10 µM;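 active means calcium response B-score plate-corrected fluorescence ratio at least 3 library SD, with starting fluorescence B-score inside 5 SD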
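Material – MrgX1-expressing HEK293 cells · Input – 15,000 cells seeded per well · Dosing – compound as first of three additions · Times – overnight seeding, then 1 h dark dye loading · Measured by – kinetic Fluo-4 NW fluorescence of intracellular calcium · Read-out – B-scored fluorescence response ratio · Benchmarks – positive and negative control wells on each plate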
RGS4 pot = potentiators or activators of RGS4; 310,000 tested, 0.92% active; HEK293 M3R/inducible RGS4, carbachol calcium flux Fluo4; hits give low values; AID 463111; B-score at 10 µM;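 active means B-score of the integrated calcium signal more than 4 SD below the library mean, with starting fluorescence not abnormally high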;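 further: negative B-score means reduced calcium response which marks RGS4 activation or potentiation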
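Assay system: Inducible-RGS4 HEK293 cells carrying M3 receptor | Schedule: Compound preincubation 20 min at room temperature before agonist | Signal: Kinetic calcium fluorescence imaging with Fluo4-AM dye, 2 µM | Read-out basis: B score from integrated fluorescence ratio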
RGS4 inh = human RGS4 inhibition; P49798; HEK293 M3R/RGS4 inducible, Fluo-4 calcium flux; hits give high values; triggered by carbachol at its EC20; B-score at 10 µM; 310,000 tested, 0.45% active; AID 463165;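 active means B-score, a plate-corrected calcium signal, over three deviations above library mean, with baseline fluorescence within five deviations of library mean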;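 further: RGS4 expression induced by doxycycline in cells with stable M3 receptor; B-score is computed from the integrated fluorescence ratio over baseline after carbachol; higher B-score means a larger calcium signal and so more RGS4 inhibition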
Active calls of the source: *; i = inactive; nt = no result given. Most compounds without a hit are left out; they make up all but 4.7% or so of the library.

SMILES | Cl transport mod | MrgX1 PAM | MrgX1 antag | MrgX1 ag | RGS4 pot | RGS4 inh
Cc1ccc(S(=O)(=O)N/N=C/c2ccc(C#N)cc2)cc1 | nt | i | i | i | i | i
CC(C)[C@H](N[C@@H](C)c1ccccc1)c1c(O)ccc2ccccc12 | nt | i | i | i | i | i
COc1ccc(C(=O)Nc2cc(C(C)=O)c(/C=C/N(C)C)oc2=O)cc1 | -2.11 | i | -5.28* | i | i | i
CCN(CC)c1ccc(C=C2C(=O)OC(c3ccccc3)OC2=O)cc1 (centres undefined) | -0.356 | i | i | 27.3* | i | i
Cc1ccc(S(=O)(=O)Nn2c(O)c(C=C3N=c4ccccc4=N3)sc2=S)cc1 | -1.58 | i | -5.28* | i | i | i
Cc1cccc(C(=O)O/N=C2/CC3CCC2(C)C3(C)C)c1 (centres undefined) | -0.392 | 8.19* | i | i | i | i
COc1ccc(CN(C)C(=O)c2cc(-c3ccccc3)nc3ccc(C)cc23)c(OC)c1OC | nt | i | i | i | -7.22* | i
CNC(=O)c1cc(Nc2nnc(-c3ccc(O)cc3)c3ccccc23)ccc1OC | -0.338 | i | i | i | i | i
C(=N\n1cnnc1)/c1ccccn1 | nt | i | i | i | i | i
CCCCCn1c(SCc2ccncc2)nc2cc(C(=O)NCc3ccco3)ccc2c1=O | nt | i | i | i | -8.03* | i
CN(C)N1C(N)=C(C#N)C(c2ccc(Br)cc2)C2=C1CC(C)(C)CC2=O (centres undefined) | nt | i | i | i | i | i
COc1ccc(S(=O)(=O)Nc2cccc(F)c2)cc1C | -0.359 | i | i | i | i | i
Cc1ccc(-c2[nH]c3ccccc3c2SCCN)cc1 | -0.751 | i | i | i | i | i
CCCN(CCC)C(=O)Cn1c(=O)c2ccccc2n2c(=S)sc(-c3ccccc3C)c12 | -0.000222 | i | -4.57* | i | i | i
Cc1ccccc1CN(C)C(C)C(=O)NCc1ccccc1 (centres undefined) | nt | i | i | i | i | i
CSc1cccc(CN2CCN(CCc3ccccc3)C(CCO)C2)c1 (centres undefined) | -0.586 | i | i | i | i | i
C=CCOc1c(Br)cc(/C=C2/C(=O)ON=C2C)cc1OC | nt | i | i | i | i | i
COc1ccc(C(=O)NCC2(c3ccccc3)CCCC2)c(OC)c1 | nt | 10.5* | -10.5* | i | i | i
COc1ccc2[nH]c(C(=O)Nc3ccc4c(c3)OCO4)cc2c1 | 0.211 | i | i | i | i | i
C/C(=N\NC(=S)NCCc1ccccc1)c1cccs1 | 8.58* | i | i | i | i | i
CCn1c(=O)c2ccccc2n2c(SCC(N)=O)nnc12 | nt | i | i | i | i | i
O=C(O)c1ccc(Nc2ncnc3scc(-c4ccccc4)c23)cc1 | -0.751 | i | i | 29.5* | i | i
COc1ccc2nc(N3C(=O)/C(=C/c4ccc(Cl)cc4)NC3=S)sc2c1 | 53.5* | nt | nt | nt | nt | nt
CCOC(=O)c1cccc(N/C=C/C(=O)c2ccc(OC)c(OC)c2)c1 | nt | i | i | i | -8.3* | i
CCn1c(C)cc(/C=C2/SC(=S)N(CC(=O)O)C2=O)c1C | -0.264 | 17.1* | i | i | i | i
SMILES | Cl transport mod | MrgX1 PAM | MrgX1 antag | MrgX1 ag | RGS4 pot | RGS4 inh
CCCn1c(=O)c(C(=O)NCCc2ccc(OC)cc2)c(O)c2ccccc21 | nt | 6.97* | i | i | i | i
CC(C)Cn1c(N)c(/C=N/NC(=O)c2ccc(Cl)cc2)c(=O)n(C)c1=O | nt | i | i | i | i | i
CCc1ccc(-c2cc(-c3n[nH]c(=S)n3CC)c3ccccc3n2)cc1 | 2.35 | i | i | i | i | i
COc1ccc(C(=O)NCCCNC(=O)c2ccccn2)cc1Br | nt | i | i | i | i | i
O=C(COc1coc(CN2CCc3ccccc32)cc1=O)Nc1cccc(F)c1 | nt | i | i | i | i | i
Cc1ccc(CS(=O)(=O)Cc2ccc(C(=O)NC3CCCC3)o2)cc1 | nt | i | i | i | i | i
O=C(Nc1nnc(-c2ccco2)o1)c1ccc2ccccc2c1 | 38.5* | i | i | i | i | i
CCn1c(-c2cc(-c3cccc(OC)c3)nc3ccccc23)n[nH]c1=S | 2.71* | i | i | i | i | i
Cc1cccn2c(=O)c3cc(C(=O)NCc4ccco4)c(=N)n(CCc4ccccc4)c3nc12 | -0.851 | i | i | i | nt | nt
CC(C)c1ccc(N2C(=O)CC(Sc3ncn[nH]3)C2=O)cc1 (centres undefined) | nt | i | i | i | i | i
O=C1/C(=C/c2ccccn2)SC(=S)N1NS(=O)(=O)c1ccccc1 | 2.06 | 8.94* | -5.32* | i | i | i
Cc1ccc2sc(NNC(=O)c3cc(=O)c4ccccc4o3)nc2c1C | -3.28* | i | -8.74* | i | i | i
CC(=O)Nc1cccc(/C(C)=N/NC(=S)NC(C)C)c1 | -0.0163 | i | i | i | i | i
Cc1cccc(N2C(=O)CS/C2=N\NC(=O)c2ccc(Cl)cc2)c1C | 2.96* | i | i | i | i | i
COc1cc(CCC(=O)NCCc2ccc(F)cc2)cc(OC)c1OC | nt | i | i | i | i | i
O=C(c1ccco1)N1CCN(C(=O)c2ccc(COc3ccc4c(c3)CCC4)o2)CC1 | -0.848 | i | i | i | i | i
CCCc1cc(C(=O)N2CCN(C(c3ccccc3)c3ccccc3)CC2)no1 | -0.042 | i | i | i | -7.43* | i
Cc1cccc(-n2c(C)cc(C=C3C(=O)c4ccccc4C3=O)c2C)c1 | -0.553 | i | i | i | -10* | i
COc1cc(/C=C2\C(=O)NN(c3ccccc3)C2=O)cc([N+](=O)[O-])c1O | nt | i | i | i | i | i
CCOC(=O)COn1c(-c2cccc(Cl)c2)nc2ccc([N+](=O)[O-])cc21 | 0.0542 | i | -6.23* | i | i | i
CC1(C)C(=O)C2(CCCCC2)C(=O)OC1c1cccn1-c1ccc([N+](=O)[O-])cc1 (centres undefined) | 0.0833 | i | i | i | i | i
NC(=O)C1CCN(CC(O)COCc2ccccc2Cl)CC1 (centres undefined) | nt | i | i | i | i | i
